Measurements: ChEMBL document CHEMBL3526063, “Metabolism and pharmacokinetics of JM6 in mice: JM6 is not a prodrug for Ro-61-8048” (Drug Metab Dispos, 2012)

Legend:
[1] = AUClast in C57BL/6N mouse at 0.05 mg/kg, po administered via gavage by LC-MS/MS analysis; type: ADME, organism-based; set-up: time 0 - last, dose 0.05 mg/kg, route oral; conditions: plasma
Method in brief: (§1)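 Male C57BL/6N mice were dosed by oral gavage at 10 mL/kg with a fine suspension in 10% hydroxypropyl-β-cyclodextrin in 50 mM phosphate buffer, pH 7. Plasma was taken at non-serial time points (n=3 per time point), extracted with 0.1% formic acid in acetonitrile containing diclofenac as internal standard, and quantified by UPLC-MS/MS. Composite non-compartmental parameters came from mean concentrations; AUClast by linear trapezoid, kel from at least three terminal points.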

[2] = Cmax in mouse at 25 mg/kg/day, po; type: ADME, organism-based; set-up: dose 25 mg/kg/day, route oral; conditions: in vivo
[3] = AUClast in C57BL/6N mouse at 5 mg/kg, iv administered as single dose by LC-MS/MS analysis; type: ADME, organism-based; set-up: time 0 - last, dose 5 mg/kg, route intravenous; conditions: plasma
Method in brief: (§2)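 Single intravenous bolus of 5 mg/kg to male C57BL/6N mice, given as a filtered 1 mg/mL solution in DMSO:PEG400:water 10:50:40 (v/v). Plasma was extracted in acidified acetonitrile with diclofenac as internal standard and analysed by UPLC-MS/MS. Non-compartmental analysis used mean concentrations (n=3 per time point), with C0 back-extrapolated from the first two samples. AUCinf = AUClast + Ct/kel.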

Mus musculus [4] = test: Dose normalised Cmax in C57BL/6N mouse at 0.05 mg/kg, po administered via gavage by LC-MS/MS analysis; type: ADME, organism-based; set-up: dose 0.05 mg/kg, route oral; conditions: in vivo; method in brief: as §1
[5] = Plasma protein binding in rat at 5 and 20 uM for 6 hrs by LC-MS/MS analysis; type: ADME, cell-free; conditions: read-out: PPB
Method in brief: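 Equilibrium dialysis: plasma fortified in triplicate (5 and 20 µM rat and mouse; 10 µM human) on donor side, PBS on receiver side; 37°C, 200 rpm, 6 h; both sides by LC-MS/MS.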

[6] = target: Kynurenine 3-monooxygenase (Rattus norvegicus, UniProt O88867); test: Inhibition of Wistar rat KMO assessed as 3-hydroxykynurenine formation preincubated for 5 mins using 100 uM kynurenine as substrate by LC-MS/MS analysis in presence of 3 mg/ml plasma protein
Kynurenine 3-monooxygenase (Rattus norvegicus, UniProt O88867), sequence (O88867 whole entry): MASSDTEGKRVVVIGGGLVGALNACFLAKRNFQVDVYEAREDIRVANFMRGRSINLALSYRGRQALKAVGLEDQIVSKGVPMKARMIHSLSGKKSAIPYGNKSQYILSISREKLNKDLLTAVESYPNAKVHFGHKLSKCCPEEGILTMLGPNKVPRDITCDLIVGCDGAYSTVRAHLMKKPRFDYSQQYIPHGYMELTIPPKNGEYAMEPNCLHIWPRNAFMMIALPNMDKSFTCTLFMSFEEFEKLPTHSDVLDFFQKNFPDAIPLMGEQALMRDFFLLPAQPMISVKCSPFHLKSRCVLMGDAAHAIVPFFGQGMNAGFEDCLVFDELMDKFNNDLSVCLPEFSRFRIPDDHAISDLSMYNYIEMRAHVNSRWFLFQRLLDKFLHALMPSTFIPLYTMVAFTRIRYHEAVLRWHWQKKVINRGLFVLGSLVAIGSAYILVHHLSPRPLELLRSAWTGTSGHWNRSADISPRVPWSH
Method in brief: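 KMO from Wistar rat liver (0.3 mg protein/ml) preincubated 5 min at 25°C with compound plus 3 mg/mL plasma protein in 100 mM potassium phosphate pH 7.4, 200 µM NADPH, G6PDH regenerating system. Started with 100 µM kynurenine, 40 min, stopped with TCA; 3-hydroxykynurenine by LC-MS/MS. 8-point 3-fold dilutions; triplicates, ≥2 runs.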

[7] = Mean residence time in C57BL/6N mouse at 5 mg/kg, iv administered as single dose by LC-MS/MS analysis; type: ADME, organism-based; set-up: dose 5 mg/kg, route intravenous; conditions: in vivo
Method in brief: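 Male C57BL/6N mice given 5 mg/kg iv bolus as 1 mg/mL filtered solution in DMSO:PEG400:water 10:50:40. Plasma extracted with acidified acetonitrile (diclofenac IS), analysed by LC-MS/MS. Composite non-compartmental parameters from mean concentrations (n=3 per time point); C0 back-extrapolated from first two points; kel from at least last three concentrations.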

[8] = AUC(infinity) in C57BL/6N mouse at 5 mg/kg, iv administered as single dose by LC-MS/MS analysis; type: ADME, organism-based; set-up: time infinity, dose 5 mg/kg, route intravenous; conditions: plasma; method in brief: as §2
[9] = Tmax in C57BL/6N mouse at 0.05 mg/kg, po administered via gavage by LC-MS/MS analysis; type: ADME, organism-based; set-up: dose 0.05 mg/kg, route oral; conditions: in vivo
Method in brief: (§3)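 Male C57BL/6N mice dosed by oral gavage (10 mL/kg) as fine suspensions in 10% hydroxypropyl-β-cyclodextrin in 50 mM phosphate buffer pH 7; dose formulations verified by LC-MS/MS. Plasma analysed by LC-MS/MS; composite non-compartmental parameters from mean concentrations (n=3 per time point), C0 set to zero. %F = dose-normalised po AUCinf over dose-normalised iv AUCinf, only within linear range.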

[10] = Oral bioavailability in C57BL/6N mouse at 0.05 mg/kg administered via gavage by LC-MS/MS analysis; type: ADME, organism-based; conditions: in vivo; method in brief: as §3
[11] = target: T1, Kynurenine 3-monooxygenase (Homo sapiens, UniProt O15229); test: Inhibition of human KMO assessed as 3-hydroxykynurenine formation preincubated for 5 mins using 100 uM kynurenine as substrate by LC-MS/MS analysis in presence of 3 mg/ml plasma protein
T1 sequence (O15229 whole entry): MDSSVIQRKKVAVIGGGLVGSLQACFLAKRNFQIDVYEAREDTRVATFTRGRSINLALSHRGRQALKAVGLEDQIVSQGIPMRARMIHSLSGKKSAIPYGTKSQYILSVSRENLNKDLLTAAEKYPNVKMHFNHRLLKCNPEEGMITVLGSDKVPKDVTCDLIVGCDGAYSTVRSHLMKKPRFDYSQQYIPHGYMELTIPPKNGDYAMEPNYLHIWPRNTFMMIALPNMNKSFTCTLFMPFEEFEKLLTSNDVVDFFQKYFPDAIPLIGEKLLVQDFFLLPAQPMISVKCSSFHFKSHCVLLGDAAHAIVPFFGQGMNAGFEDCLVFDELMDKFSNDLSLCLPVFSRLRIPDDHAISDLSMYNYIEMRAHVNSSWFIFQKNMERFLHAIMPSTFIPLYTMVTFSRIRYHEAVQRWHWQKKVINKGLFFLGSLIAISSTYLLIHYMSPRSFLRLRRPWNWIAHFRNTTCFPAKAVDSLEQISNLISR
Method in brief: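 Liver mitochondrial KMO (mouse C57 BL/6J or human), 0.3 mg protein/mL in 100 mM potassium phosphate pH 7.4, 200 µM NADPH, NADPH-regenerating system, plus 3 mg/mL plasma protein. Compound pre-incubated 5 min at 25°C; 100 µM kynurenine started reaction for 40 min (mouse) or 60 min (human); TCA stop; 3-hydroxykynurenine by LC-MS/MS. IC50 from 8-point 3-fold series, triplicates, n≥2.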

[12] = Half life in C57BL/6N mouse at 0.05 mg/kg, po administered via gavage by LC-MS/MS analysis; type: ADME, organism-based; set-up: dose 0.05 mg/kg, route oral; conditions: in vivo; method in brief: as §1
[13] = AUClast in C57BL/6N mouse at 5 mg/kg, iv administered as single dose containing <0.4% Ro-61-8048 by LC-MS/MS analysis; type: ADME, organism-based; set-up: time 0 - last, dose 5 mg/kg, route intravenous; conditions: plasma; method in brief: as §2
Liver [14] = test: Metabolic stability in mouse liver microsomes assessed as half life at 1 uM after 5 to 40 mins by LC-MS/MS analysis
Mus musculus [15] = test: Cmax in C57BL/6N mouse at 10 mg/kg, po administered via gavage containing <0.4% Ro-61-8048 by LC-MS/MS analysis; type: ADME, organism-based; set-up: dose 10 mg/kg, route oral; conditions: in vivo; method in brief: as §1
[16] = Cmax in mouse at 25 mg/kg, po; type: ADME, organism-based; set-up: dose 25 mg/kg, route oral; conditions: in vivo
[17] = target: T1, Kynurenine 3-monooxygenase; test: Inhibition of KMO (unknown origin)
[18] = Volume of distribution at steady state in C57BL/6N mouse at 5 mg/kg, iv administered as single dose containing <0.4% Ro-61-8048 by LC-MS/MS analysis; type: ADME, organism-based; set-up: dose 5 mg/kg, route intravenous; conditions: in vivo, read-out: Vdss
Method in brief: (§4)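 Male C57BL/6N mice given 5 mg/kg iv bolus (1 mg/mL, DMSO:PEG400:water 10:50:40, filtered); dosed material carried Ro-61-8048 as impurity, which was also quantified in plasma. LC-MS/MS after acetonitrile/formic acid extraction; composite non-compartmental analysis of mean concentrations (n=3 per time point), C0 back-extrapolated, kel from ≥3 terminal points.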

Liver [19] = test: Metabolic stability in mouse liver microsomes assessed as intrinsic clearance at 1 uM after 5 to 40 mins by LC-MS/MS analysis
[20] = Cmax in mouse at 10 mg/kg, po; type: ADME, organism-based; set-up: dose 10 mg/kg, route oral; conditions: in vivo
[21] = Half life in simulated gastric fluid of pH 1.2 at 10 uM after 2 and 4 hrs by LC-UV analysis; type: ADME
Method in brief: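 Compound at 10 µM was shaken at about 25 °C in simulated gastric fluid (2 g/L NaCl, 3.2 g/L pepsin, 0.7% HCl, pH 1.2) and in pepsin-free gastric buffer. Aliquots were taken at 0, 2 and 4 h, diluted into DMSO, and analysed immediately by LC-UV at 254 nm.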

[22] = Oral bioavailability in C57BL/6N mouse treated with JM6 (containing <0.4% Ro-61-8048) at 9 mg/kg and Ro-61-8048 at 1 mg/kg drugs administered via gavage by LC-MS/MS analysis; type: ADME, organism-based; conditions: in vivo; method in brief: as §3
[23] = Mean residence time in C57BL/6N mouse at 5 mg/kg, iv administered as single dose containing <0.4% Ro-61-8048 by LC-MS/MS analysis; type: ADME, organism-based; set-up: dose 5 mg/kg, route intravenous; conditions: in vivo; method in brief: as §4

An AUC(0-t) [1] of 4.3 µM·h, a Cmax [2] of 280 nM and an AUC(0-t) [3] of 510 µM·h were found for `COc1ccc(S(=O)(=O)Nc2nc(-c3cccc([N+](=O)[O-])c3)cs2)cc1OC` in this work. For the same compound, the Cmax/dose (Mus musculus [4]) was 11000 nM, the fraction unbound at 6 h [5] was < 0.01 and the IC50 [6] was 8 µM. The MRT [7] was 498 min, the AUC(0-inf) [8] was 550 µM·h and the Tmax [9] was 30 min. For the same compound, the bioavailability [10] was 70%, the IC50 [11] was > 30 µM and the half-life [12] was 312 min.

An AUC(0-t) [13] of 5.2 µM·h, a t1/2 (Liver [14]) of 12 min and a Cmax (Mus musculus [15]) of 100 nM were found for `COc1ccc(S(=O)(=O)Nc2nc(-c3cccc([N+](=O)[O-])c3)c(CN3CCCCC3)s2)cc1OC` in this work. For the same compound, the Cmax [16] was 3400 nM, the IC50 [17] was 4 µM and the Vd [18] was 0.37 L/kg. For the same compound, the CLH (Liver [19]) was 220 µL/min/mg, the Cmax [20] was 1100 nM and the half-life at 10 µM [21] was > 1080 min. For the same compound, the bioavailability [22] was 7.8% and the MRT [23] was 12 min.
